Laboratory results as given in the RNAGym collection of RNA variant scans (doi:10.1126/science.aae0568).
This sample holds only a part of the variants without activity.

B1: tRNA (parent)
chain: GUUCCGUUGGCGUAAUGGUAACGCGUCUCCCUCCUAAGGAGAAGACUGCGGGUUCGAGUCCCGUACGGAACG

Variants of: B1
Test: yeast fitness relative to wild type (ratio to wild type); higher = fitter; tRNA-Arg(CCU), competitive growth, 37 C, YPD
Procedure, shortened: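 Variants of the tRNA-Arg(CCU) gene were chemically synthesised with a 3% per-site mutation rate across 69 sites and placed at the native genomic locus in Saccharomyces cerevisiae. Six parallel replicates of the pooled strains were competed in YPD at 37°C for 24 hours, and gene amplicons from the start and end populations were read by 100-nucleotide paired-end sequencing. Darwinian fitness relative to wild type was derived from changes in genotype frequencies. Genotypes required ≥ 100 starting reads, and estimates < 0.5 were set to 0.5.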

Point of comparison: U7A A20C C29U C33G, yeast fitness 0.638. Against it:
- U8C A40G A43C — higher, 0.732
- G6A A21U U26G A70C — lower, 0.569
- C29U C30A C61U — lower, ≤ 0.5
- C27U C29A A36U A40C G41A A65U — lower, ≤ 0.5
- C34A U47C — higher, 0.646
- G67U A69U — higher, 0.887
- C11A U26C C29G C31U — higher, 0.655
- C5G C34A — higher, 0.702
- G10C C33G C62A G67C — lower, ≤ 0.5
- U7C G17A C62U — lower, ≤ 0.5
- C22U C33G A42C C49G G58C C62G — lower, ≤ 0.5
- G9C C46U G63A — higher, 0.69
- C11A A21U C66U — lower, ≤ 0.5
- U2C C46U A65U — higher, 1.06
- U26A G38C U47A C49A — lower, ≤ 0.5
- G6C U7C C27U — lower, ≤ 0.5
- U3A G18A C49G C55G C60A C62A G68A A69U — lower, 0.623
- C5G A65U C66G — lower, ≤ 0.5
- U8G G10C A20G G58A — lower, ≤ 0.5
- U2A C30A C49U C61G — lower, ≤ 0.5
- C4A A70G — higher, 0.93
- C27U A37U A69C — lower, 0.608
- C5A A15C C29A A42C A45G G56C — lower, ≤ 0.5
- G9A A65G C66U — higher, 0.815
- C5G A40C — the same, 0.638
- C31U A37C — higher, 0.761
- C27A G58C — higher, 1.13
- G25A C30U A36C — lower, ≤ 0.5
- U19C C27G C30U — lower, 0.55
- G10C U13A A14G A20G C22A C24G G52C — lower, ≤ 0.5
- C4G U16C A36U — lower, ≤ 0.5
- A45G A57U — higher, 0.751
- C4G C11G C33G U47A — lower, ≤ 0.5
- C5A C11U C34A A40U A42U C49A G50C A57C C66G — lower, ≤ 0.5
- U3A C34U A45G C49U U53A — lower, ≤ 0.5
- U8C U16A A21C C24G A37U C55U — lower, ≤ 0.5
- C49U G67U — higher, 0.885
- U19C C31U C33G G41A C49G U54C U59C G63A — lower, ≤ 0.5
- U7A C29A G50C U54C — lower, ≤ 0.5
- A37C A43C C62U — higher, 0.882
- C5A U19A C62A — lower, ≤ 0.5
- A43U G51C C61G — lower, 0.593
- C22A C24G A69U — lower, ≤ 0.5
- C5G G17C C46U G50A — lower, ≤ 0.5
- A15G G58C C62G — lower, ≤ 0.5
- U26C C31U A43G G63A — lower, 0.611
- G12C A70U — higher, 0.707
- G23C C29G A43U — lower, ≤ 0.5
- A15G G39A A40G A57C — lower, 0.534
- C55U C66A — higher, 0.656
- U2A C24U C30U C33G A36C A37C A42C A65U — lower, ≤ 0.5
- C33U A65C — higher, 0.664
- A21G G44C A69U — higher, 0.681
- C30A A36U — higher, 0.697
- U3C G12A A57C C61A A69C — lower, ≤ 0.5
- U16G G41C A45U G51A C61U A70C — higher, 0.639
- G6A C24U C31A A43C U53C — lower, ≤ 0.5
- G10C A14C C27A C29G A57C — lower, ≤ 0.5
- C11A A14U C27U — lower, ≤ 0.5
- U8C G12A G48C — higher, 0.675
- C22A G23A C33U A42U A69U — lower, ≤ 0.5
- C24A U59A C61U — lower, 0.567
- G10A A36C — lower, ≤ 0.5
- C5A A43U U47C — lower, 0.543
- C5G A21G U32C C49G A65G — lower, 0.553
- C22U C30G C49U — lower, ≤ 0.5
- C27G C30U U32C G51C U64A — lower, ≤ 0.5
- A14U A15C A40G U47C G56C G67C — lower, ≤ 0.5
- U19A C30A A43G C49U G51U C55A — lower, 0.528
- G12C C22U U54C C61U — lower, 0.532
- U3A G25A A37U C61A — lower, ≤ 0.5
- A14U U16A U26G C29G G67C — lower, ≤ 0.5
- G9A A20G C30U — higher, 0.71
- U2A U13G C62G — lower, ≤ 0.5
- G25A A70C — higher, 1.05
- G12A A15C — higher, 0.773
- C49A A57U — lower, 0.55
- U8G A14U G50A A57U A70G — lower, ≤ 0.5
- A21U G44A — higher, 0.782
- C27U C29G C31A — lower, ≤ 0.5
- G50C G52A C61G — higher, 0.722
- U7C C33G A37G A70G — lower, ≤ 0.5
- G9A U19C C22A — lower, 0.606
